Activity calls are given as the source filed them. The rule behind the calls is not given here.
Legend:
[1] = test system: HepG2; assay: Cytotoxicity against human HepG2 cells after 24 hrs by MTT assay; assay type: functional, cell-based; settings: HepG2, 24 h
[2] = Cytotoxicity against KM mouse splenic lymphocytes; settings: Splenic lymphocyte
[3] = test system: A549; assay: Cytotoxicity against human A549 cells after 24 hrs by MTT assay; assay type: functional, cell-based; settings: A549, 24 h
[4] = species: Sus scrofa; assay: Inhibition of Na(+)/K(+) ATPase in pig cerebral cortex assessed as release of inorganic phosphate at 50 uM after 15 mins by colorimetric method; assay type: tissue-based
[5] = Inhibition of Na(+)/K(+) ATPase in pig cerebral cortex assessed as release of inorganic phosphate after 15 mins by colorimetric method
[6] = Cytotoxicity against KM mouse splenic lymphocytes assessed as cell viability at 5 uM; parameters: species or system Splenic lymphocyte; settings: read-out: Activity
How it was run: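 Spleens from KM mice were homogenized in PBS and centrifuged. The pellet was red-cell-lysed for 5 min (Tris-base 2.6 g/L, NH4Cl 7.47 g/L, pH 7.2), then passed through a 300-mesh sieve. The resulting lymphocytes were tested by MTT assay, and survival rate was scored at 5 μM.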

SMILES	IC50 [1] [µM]	IC50 [2] [µM]	IC50 [3] [µM]	inhibition [4]	IC50 [5] [nM]	viability at 5 µM [6] [%]
C[C@@H]1O[C@@]12[C@@H]1O[C@@H]3C[C@H]2[C@@]2(C)CC[C@H]4[C@@H](CC[C@@H]5C[C@@H](O)CC[C@@]54C)[C@@]32O1	> 100	> 100	> 100			
COC(=O)CCC(=O)C1=CC=C2[C@@H]3CC[C@@H]4C[C@@H](O)CC[C@]4(C)[C@H]3CC[C@]12C	> 100	> 100	> 100	inactive		
C/C=C(\C=O)[C@H]1[C@@H](OC(C)=O)[C@H]2O[C@]23[C@@H]2CC[C@@H]4C[C@@H](O)CC[C@]4(C)[C@H]2CC[C@]13C	> 26.8	> 100	45.6			
C=CC1=CO[C@]23C[C@H](OC(C)=O)[C@H]1[C@@]2(C)CC[C@H]1[C@H]3CC[C@@H]2C[C@@H](O)CC[C@@]21C	64.8	> 100	> 100			
C=CC1=CO[C@]23CC[C@H]1[C@@]2(C)CC[C@H]1[C@H]3CC[C@]2(O)C[C@@H](O)CC[C@]12C	68.7	79.4	> 100	inactive		
C[C@]12CC[C@H](O)C[C@H]1CC[C@@H]1[C@@H]2CC[C@]2(C)[C@@H](c3ccc(=O)oc3)CC[C@]12O [BUFALIN]	0.6		0.6		11	100
C[C@]12CC[C@H](O)C[C@H]1CC[C@@H]1[C@@H]2CC[C@]2(C)[C@@H](c3ccc(=O)oc3)C[C@H]3O[C@]132 [BUFOGENIN]	43.3	> 100	> 100			
CC(=O)O[C@H]1C[C@]2(O)[C@@H]3CC[C@@H]4C[C@@H](O)CC[C@]4(C)[C@H]3CC[C@]2(C)[C@H]1c1ccc(=O)oc1 [BUFOTALIN]	0.5		0.9			100
CC(=O)O[C@H]1[C@H]2O[C@]23[C@@H]2CC[C@@H]4C[C@@H](O)CC[C@]4(C)[C@H]2CC[C@]3(C)[C@H]1c1ccc(=O)oc1 [CINOBUFAGIN]	5.5		6.5			100
COc1cccc2c1C(=O)c1c(O)c3c(c(O)c1C2=O)C[C@@](O)(C(=O)CO)C[C@@H]3O[C@H]1C[C@H](N)[C@H](O)[C@H](C)O1 [DOXORUBICIN]			0.1			
C[C@]12CC[C@H](O)C[C@@]1(O)CC[C@@H]1[C@@H]2CC[C@]2(C)[C@@H](c3ccc(=O)oc3)CC[C@]12O [TELOCINOBUFAGIN]	2.4		3			100
